Assay outcomes: PubChem BioAssay, Sanford-Burnham Center for Chemical Genomics
Scp-1 inhibitor – Scp-1 phosphatase inhibitors, primary screen, biochemical, colorimetric, uHTS | Carboxy-terminal domain RNA polymerase II polypeptide A small phosphatase 1 (Homo … | 0.88% of 340,000 active | inhibition, % at 20 µM | Recombinant Scp1, phosphopeptide, malachite green phosphate absorbance | AID 493091, 2011;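 active means inhibition above about 50% at 20 µM, limit read from the data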;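 further: plate controls were DMSO wells with enzyme for no effect and wells lacking enzyme for full effect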
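System: SCP-1 catalytic domain; Reagent: Phospho 17-mer peptide substrate; Doses: one concentration, 20 µM, with 1.0% DMSO; Incubation: 45 min room-temperature reaction, 5 min colour, 30 min stabiliser; Signal: Phosphate-binding colour reagent, absorbance read at 630 nm.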
SUMO1-SIM PPI – modulators of SUMO1 protein-protein interactions, primary screen, biochemical, uHTS. Small ubiquitin-related modifier 1 (Homo sapiens), P63165. SUMO1 binding to a labelled peptide, TR-FRET, 1 h. inhibition, % at 20 µM. 0.33% of 360,000 active; in the data active means inhibition above about 37%
Target sequence (P63165 whole entry, looked up): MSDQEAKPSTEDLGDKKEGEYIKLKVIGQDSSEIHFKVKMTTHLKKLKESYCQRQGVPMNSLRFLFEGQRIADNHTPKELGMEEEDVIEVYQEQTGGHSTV
STEP inh – STEP phosphatase inhibitors, primary screen, biochemical, fluorescence intensity, uHTS; Tyrosine-protein phosphatase non-receptor type 5 (Homo sapiens), P54829; 0.25% of 360,000 active; recombinant STEP, OMFP fluorogenic substrate; inhibition, % at 20 µM;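 active means inhibition at 20 µM, scaled per plate between control wells, above about 37%, limit read from the data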;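 further: 0% = DMSO with enzyme and substrate and 100% = substrate only without enzyme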
Target sequence (P54829 whole entry, looked up): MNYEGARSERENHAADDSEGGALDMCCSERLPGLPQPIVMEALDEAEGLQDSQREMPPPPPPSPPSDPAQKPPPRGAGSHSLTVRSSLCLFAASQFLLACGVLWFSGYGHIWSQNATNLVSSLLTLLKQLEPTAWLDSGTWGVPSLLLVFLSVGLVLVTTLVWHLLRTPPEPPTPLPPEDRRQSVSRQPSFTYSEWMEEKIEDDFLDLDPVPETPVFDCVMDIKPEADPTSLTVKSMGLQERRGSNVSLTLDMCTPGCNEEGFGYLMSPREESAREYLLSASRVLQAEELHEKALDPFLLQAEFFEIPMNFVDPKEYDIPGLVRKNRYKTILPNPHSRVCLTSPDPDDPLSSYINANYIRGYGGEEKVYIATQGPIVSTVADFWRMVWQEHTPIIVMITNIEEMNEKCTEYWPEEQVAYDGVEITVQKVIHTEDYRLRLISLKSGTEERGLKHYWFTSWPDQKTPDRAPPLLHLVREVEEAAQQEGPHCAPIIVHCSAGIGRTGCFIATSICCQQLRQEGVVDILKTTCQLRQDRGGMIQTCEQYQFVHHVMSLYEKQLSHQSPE
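Assay system: isolated STEP enzyme. Buffer or medium: pH 6.0 Bis-Tris with DTT and Tween 20. Also added: fluorogenic phosphatase substrate OMFP at 25 µM final. Dosing: 20 µM, 1% DMSO. Timing: 20 min reaction, room temperature, in the dark. Measured by: fluorescence intensity, excitation 480 nm, emission 540 nm. Evaluation: normalized % inhibition.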
DNMT1 inh – human DNMT1 methyltransferase inhibitors, primary screen, biochemical, molecular beacon, fluorescence, HinP1I cleavage, uHTS. 0.83% of 360,000 active. DNA (cytosine-5)-methyltransferase 1 (Homo sapiens), P26358. inhibition (reported as % activation of signal), % at 10 µM; in the data active means inhibition above about 50%
LMPTP inh – LMPTP phosphatase inhibitors, primary screen, biochemical, fluorescence intensity, uHTS; recombinant LMPTP-A, OMFP fluorogenic substrate; inhibition, % at 20 µM; 0.22% of 360,000 active; AID 651560, 2012;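 active means compounds that cut the enzyme signal by at least half of the control window in the single-dose screen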;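 further: plate controls were DMSO wells with enzyme plus substrate for no effect and substrate without enzyme for full effect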
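Test system: LMPTP-A phosphatase enzyme. Amount: LMPTP-A at 0.625 nM final in the reaction. Reagent: OMFP substrate, 400 µM final. Times: 50 min at room temperature. Signal: endpoint fluorescence intensity from OMFP dephosphorylation. Read-out basis: % inhibition. Benchmarks: no-enzyme and uninhibited controls.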
Scp1 confirm – Scp-1 phosphatase inhibitors, retest, confirmation, biochemical, colorimetric, single concentration; AID 540281, 2011; inhibition, % at 20 µM; shares compounds with Scp-1 inhibitor; recombinant SCP-1 catalytic domain, phosphate release, malachite green absorbance; 61% of 2,500 active;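 further: plate controls were DMSO with enzyme for no effect and buffer wells lacking enzyme for full effect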
MG interference – colorimetric readout interference by compounds, confirmation, artefact control for Scp-1 inhibitor project, biochemical, single concentration. shares compounds with Scp-1 inhibitor. Colorimetric interference counterscreen, malachite green absorbance 630 nm. 2,500 tested, under 10 active. apparent inhibition (interference), % at 20 µM;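 further: compounds added after enzyme reaction finished so only phosphate colour detection is probed; plate controls were DMSO wells with completed Scp-1 reaction for no effect and substrate wells lacking enzyme for full effect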
Scp1 DSF – Scp-1 binding by thermal shift, confirmation, orthogonal assay for Scp-1 inhibitor project, biophysical, differential scanning fluorimetry | 25% of 1,500 active | shares compounds with Scp-1 inhibitor | thermal shift relative to vanadate control, % at 40 µM | Recombinant SCP1, Sypro Orange thermal shift Tm;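 active means substances whose mean melting-temperature shift, as a percentage of the reference inhibitor's shift, reaches about 5.3%, limit read from the data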;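 further: 0% = Tm of DMSO wells and 100% = Tm with sodium orthovanadate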
* hit, by the source's call; / = no result shown; ! = not confirmed by another sample. The list is not random: actives were taken first. Their share in the collection is about 1.7%.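 How the source made its calls, unless noted: active means inhibition of at least 30% at 20 µM; inactive means the rest.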

SMILES	Scp-1 inhibitor	SUMO1-SIM PPI	STEP inh	DNMT1 inh	LMPTP inh	Scp1 confirm	MG interference	others
N#Cc1ccc(-c2nc3ccc(Br)cn3c2Cc2ccsc2)cc1	/	4	-3	2	1	/	/
O=C(NC(=O)c1ccccc1O)c1ccc(C(F)(F)F)cc1	83*	6	26	0	6	68*	-12	Scp1 DSF=0
C[C@@H]1CN([C@@H](C)CO)C(=O)CCCn2nncc2CO[C@@H]1CN(C)S(=O)(=O)c1ccc2ccccc2c1	/	-2	-2	-1	-2	/	/
CCOC(=O)C1C(C(C)=O)=C(c2ccccc2)c2ccccc2N1S(=O)(=O)C(F)(F)F (stereo unspecified)	88*	-5	0	9	1	22	-23
O=C1/C(=C/c2cccs2)SC(=S)N1CCC(=O)N1CCCCC1CCO (stereo unspecified)	-1	-25	0	-1	2	/	/
CC(C)c1ccc(NC(=O)C(c2ccccc2)N2CC(=O)Nc3ccccc32)cc1 (stereo unspecified)	-7	1	0	6	3	/	/
O=C(O)CC(NC(=O)OCc1ccccc1)c1ccccc1 (stereo unspecified)	73*	-5	4	-1	-4	-23	-22
COc1ccc(NC(=O)Cc2c(SC)c3ccccc3n2Cc2ccccc2)cc1	-5	8	2	15	0	/	/
COc1ccc([N+](=O)[O-])cc1CSc1ccccn1	61*	-11	-1	-2	-1	-2	-9
CCN(CC)C(=O)c1cccc(NC(=O)C2CCN(C(=O)c3cccs3)CC2)c1	-2	6	1	2	-2	/	/
CC(=O)Nc1ccc(NC(=O)CSc2nc(N)c(NC(=O)c3ccccc3F)c(=O)[nH]2)cc1	53*	19	2	16	9	49*	-1	Scp1 DSF=-21
C/C(=N/NC(=O)CNC(=O)COc1cccc(C)c1)c1ccc(Cl)cc1	-8	1	0	16	-1	/	/
CN(CCc1ccccc1)C(=O)CCc1nnc(Cc2ccc3c(c2)OCO3)o1	-4	-2	-1	-1	-1	/	/
Cc1cccc2nnc(-c3ccccc3)n12	-3	12	4	2	-2	/	/
COc1ccc(NS(=O)(=O)c2cccc(C(=O)N3CCN(c4ccccc4O)CC3)c2)cc1	-2	3	-3	-8	2	/	/
O=C(Cn1c(=O)cnc2ccccc21)Nc1cc(Cl)ccc1N1CCOCC1	53*	-12	12	40	1	48*	-11	Scp1 DSF=3
Cc1cc(C)nc(SCC(=O)Nc2ccccc2[N+](=O)[O-])n1	-2	-15	-4	1	0	/	/
C[C@H](CO)N1C[C@H](C)[C@@H](CN(C)S(=O)(=O)c2ccc(F)cc2)Oc2ccc(NC(=O)c3ccncc3)cc2C1=O	59*	-5	-2	0	-3	7	-11
COc1ccc(N2CCN(C(CNC(C)=O)c3ccc4c(c3)OCO4)CC2)cc1 (stereo unspecified)	6	-2	0	1	-2	/	/
Cc1ccc(-n2nc3c(c2NC(=O)C(C)(C)C)CSC3)c(C)c1	3	0	0	3	-2	/	/
COc1ccc(NC(C)=[N+](C)CCNS(=O)(=O)c2ccc(Cl)cc2)cc1	96*	-1	-4	3	-1	93*	-4	Scp1 DSF=-21
Cc1cccc2cc(C(c3nnnn3C(C)(C)C)N(Cc3ccco3)CC3CCCO3)c(=O)[nH]c12 (stereo unspecified)	61*	4	3	7	18	53*	-7	Scp1 DSF=-2
CC(=O)c1ccccc1NS(=O)(=O)c1cccc2nsnc12	80*	-17	97*	51*	68*	51*	-23	Scp1 DSF=-6
COC(=O)C1=C(C(=O)OC)C2(OC1c1ccccc1C)C(=O)c1ccccc1C2=O (stereo unspecified)	56*	-5	2	-2	2	-10	-7
Cc1cc(C)c2c(=N)c3ccccc3n(CCCCCCCCn3c4ccccc4c(=N)c4c(C)cc(C)nc43)c2n1	59*	95*	11	13	87*	5	15
SMILES	Scp-1 inhibitor	SUMO1-SIM PPI	STEP inh	DNMT1 inh	LMPTP inh	Scp1 confirm	MG interference	others
O=C(N/N=C/c1ccc2c(c1)OCO2)c1ccc2c(c1)OCCO2	-3	-8	-1	1	0	/	/
Nc1nc(N2CCN(C(=O)c3ccco3)CC2)nc2ccccc12	-8	2	-3	1	4	/	/
CC(=O)OC[C@@H]1CN(Cc2ccccc2)C[C@H](n2cnc3c(N(C)C(C)C)ncnc32)O1	/	2	4	-1	1	/	/
O=C(Cn1ccc2ccccc2c1=O)NCCC(=O)Nc1cccnc1	60*	1	4	7	0	-8	-2
O=C(NNc1cccc([N+](=O)[O-])c1)/C(=C\c1cccnc1)NC(=O)c1ccccc1	-23	-22	-1	4	0	/	/
Cc1cc(=O)c(C(=O)O)nn1-c1ccccc1	-10	2	10	2	-3	/	/
COc1ccc(NC(=O)N(C)C[C@H]2Oc3ccc(NC(=O)Nc4ccc(C(F)(F)F)cc4)cc3C(=O)N([C@H](C)CO)C[C@@H]2C)cc1	50*	5	0	-18	3	13	-7
Cc1cc(C)n2cc(CSc3nnc(-c4ccccc4)o3)nc2n1	80*	-2	0	3	-1	-6	-13
Cc1cccc(NS(=O)(=O)c2ccc3c(c2)NC(=O)CC(=O)N3)c1	3	1	0	1	-1	/	/
COc1ccc(S(=O)(=O)N2CCN(C(=O)c3ccc([N+](=O)[O-])o3)CC2)cc1	51*	-35	6	8	1	42*	-15	Scp1 DSF=4
CCOC(=O)C1(C)CCCN1C(=O)c1ccc(OC)c(OC)c1 (stereo unspecified)	/	-2	2	0	-1	/	/
O=C(Nc1nc(-c2ccco2)c(-c2ccco2)s1)C1CC(=O)N(c2ccc3c(c2)OCCO3)C1 (stereo unspecified)	82*	27	12	72*	39	57*	-14	Scp1 DSF=13*
Cc1cc(C)c2c(c1)CC(C)(C)CC2=O	7	-1	-1	2	0	/	/
